Test results: ChEMBL document CHEMBL1145310, “Isothiazolopyrimidines and isoxazolopyrimidines as novel multi-targeted inhibitors of receptor tyrosine kinases” (Bioorg Med Chem Lett, 2006)

What was measured:
[1] = Half life in mouse at 3 mg/kg, iv; format: ADME, organism-based; set-up: dose 3 mg/kg, route intravenous; conditions: in vivo
Method in brief: (§1)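 Mouse pharmacokinetics: single intravenous dose of 3 mg/kg and single oral dose of 10 mg/kg. Half-life, volume of distribution at steady state, clearance, oral bioavailability and oral AUC were determined.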

[2] = Clearance in mouse at 3 mg/kg, iv; format: ADME, organism-based; set-up: dose 3 mg/kg, route intravenous; conditions: in vivo
[3] = target: Vascular endothelial growth factor receptor 1 (Homo sapiens, UniProt P17948); assay: Inhibition of FLT1
[4] = Oral bioavailability in mouse at 10 mg/kg, po; conditions: in vivo
[5] = target: Mast/stem cell growth factor receptor Kit (Homo sapiens, UniProt P10721); assay: Inhibition of CKIT
[6] = target: Vascular endothelial growth factor receptor 3 (Homo sapiens, UniProt P35916); assay: Inhibition of FLT4
[7] = AUC in mouse at 10 mg/kg, po; format: ADME, organism-based; set-up: dose 10 mg/kg, route oral; conditions: plasma; method in brief: as §1
Angiopoietin-1 receptor = Angiopoietin-1 receptor (Homo sapiens, UniProt Q02763); assay: Inhibition of TIE2
Method in brief: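 Kinase enzymatic assays run separately for each target. Each IC50 came from seven inhibitor concentrations, with every assay point determined in duplicate.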

[8] = Volume of distribution in mouse at 3 mg/kg, iv; format: ADME, organism-based; set-up: dose 3 mg/kg, route intravenous; conditions: in vivo, read-out: Vdss
[9] = target: Vascular endothelial growth factor receptor 2 (Homo sapiens, UniProt P35968); assay: Inhibition of KDR

Chain of Vascular endothelial growth factor receptor 3 (P35916 whole entry): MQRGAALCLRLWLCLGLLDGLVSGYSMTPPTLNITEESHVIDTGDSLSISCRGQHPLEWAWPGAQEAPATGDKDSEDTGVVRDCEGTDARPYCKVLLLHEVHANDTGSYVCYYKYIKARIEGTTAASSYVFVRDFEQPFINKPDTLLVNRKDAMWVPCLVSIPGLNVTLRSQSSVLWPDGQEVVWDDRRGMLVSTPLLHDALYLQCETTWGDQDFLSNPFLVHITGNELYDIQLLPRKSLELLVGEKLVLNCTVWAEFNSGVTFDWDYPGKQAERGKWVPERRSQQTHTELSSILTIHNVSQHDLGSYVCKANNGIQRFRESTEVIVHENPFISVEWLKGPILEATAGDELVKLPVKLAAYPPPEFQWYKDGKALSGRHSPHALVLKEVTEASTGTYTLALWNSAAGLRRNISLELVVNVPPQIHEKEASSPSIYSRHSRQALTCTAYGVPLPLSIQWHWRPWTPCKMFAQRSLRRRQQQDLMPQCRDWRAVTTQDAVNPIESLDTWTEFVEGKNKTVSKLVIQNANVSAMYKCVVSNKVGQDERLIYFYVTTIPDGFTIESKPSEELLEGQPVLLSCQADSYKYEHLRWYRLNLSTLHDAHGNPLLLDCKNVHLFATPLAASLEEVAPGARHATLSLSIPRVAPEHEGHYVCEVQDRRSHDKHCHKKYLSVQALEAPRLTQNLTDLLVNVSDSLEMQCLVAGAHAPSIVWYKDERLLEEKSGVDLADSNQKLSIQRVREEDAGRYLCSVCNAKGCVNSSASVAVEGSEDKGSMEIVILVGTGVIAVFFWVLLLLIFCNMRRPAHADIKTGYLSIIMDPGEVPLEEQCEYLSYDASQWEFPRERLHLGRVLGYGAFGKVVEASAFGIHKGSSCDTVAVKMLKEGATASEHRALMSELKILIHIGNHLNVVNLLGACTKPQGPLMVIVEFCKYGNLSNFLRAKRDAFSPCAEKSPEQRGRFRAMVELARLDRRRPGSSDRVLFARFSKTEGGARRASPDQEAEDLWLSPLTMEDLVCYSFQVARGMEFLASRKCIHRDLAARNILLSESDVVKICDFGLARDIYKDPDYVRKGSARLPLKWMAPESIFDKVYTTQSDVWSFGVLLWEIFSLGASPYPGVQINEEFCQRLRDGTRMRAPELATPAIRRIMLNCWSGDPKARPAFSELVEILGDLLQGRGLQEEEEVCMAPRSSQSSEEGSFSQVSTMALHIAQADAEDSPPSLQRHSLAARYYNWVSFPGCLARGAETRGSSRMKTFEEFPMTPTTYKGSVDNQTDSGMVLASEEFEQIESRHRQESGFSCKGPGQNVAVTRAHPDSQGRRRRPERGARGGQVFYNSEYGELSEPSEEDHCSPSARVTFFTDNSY
Chain of Angiopoietin-1 receptor (Q02763 whole entry): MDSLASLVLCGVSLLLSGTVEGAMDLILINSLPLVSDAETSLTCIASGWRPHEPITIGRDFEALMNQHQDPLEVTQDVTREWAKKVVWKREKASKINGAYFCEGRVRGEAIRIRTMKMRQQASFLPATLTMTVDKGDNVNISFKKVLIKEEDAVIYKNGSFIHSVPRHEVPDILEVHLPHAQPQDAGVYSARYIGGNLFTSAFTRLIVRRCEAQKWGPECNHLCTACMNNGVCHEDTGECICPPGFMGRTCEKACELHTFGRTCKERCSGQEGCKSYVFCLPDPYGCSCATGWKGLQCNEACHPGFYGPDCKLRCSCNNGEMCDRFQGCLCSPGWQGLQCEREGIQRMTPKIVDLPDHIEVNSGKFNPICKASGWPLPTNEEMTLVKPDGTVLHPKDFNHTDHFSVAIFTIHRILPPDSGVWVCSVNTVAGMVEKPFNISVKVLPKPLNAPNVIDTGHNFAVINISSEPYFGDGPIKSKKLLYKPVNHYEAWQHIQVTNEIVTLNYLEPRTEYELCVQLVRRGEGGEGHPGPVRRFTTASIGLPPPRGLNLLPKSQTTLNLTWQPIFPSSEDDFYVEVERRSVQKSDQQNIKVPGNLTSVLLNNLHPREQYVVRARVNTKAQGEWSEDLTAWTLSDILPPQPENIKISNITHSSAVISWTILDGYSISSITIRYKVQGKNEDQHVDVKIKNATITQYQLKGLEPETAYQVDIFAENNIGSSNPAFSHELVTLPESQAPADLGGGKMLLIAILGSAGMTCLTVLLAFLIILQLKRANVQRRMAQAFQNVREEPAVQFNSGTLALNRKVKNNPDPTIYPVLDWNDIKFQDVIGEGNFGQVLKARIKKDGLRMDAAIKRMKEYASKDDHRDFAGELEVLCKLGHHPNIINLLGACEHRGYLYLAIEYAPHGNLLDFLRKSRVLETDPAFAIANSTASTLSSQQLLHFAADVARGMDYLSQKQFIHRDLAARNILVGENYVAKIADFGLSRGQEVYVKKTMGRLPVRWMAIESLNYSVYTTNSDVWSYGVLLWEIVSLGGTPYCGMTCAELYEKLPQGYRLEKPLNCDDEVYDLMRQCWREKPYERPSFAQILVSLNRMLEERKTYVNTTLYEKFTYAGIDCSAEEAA
Chain of Vascular endothelial growth factor receptor 1 (P17948 whole entry): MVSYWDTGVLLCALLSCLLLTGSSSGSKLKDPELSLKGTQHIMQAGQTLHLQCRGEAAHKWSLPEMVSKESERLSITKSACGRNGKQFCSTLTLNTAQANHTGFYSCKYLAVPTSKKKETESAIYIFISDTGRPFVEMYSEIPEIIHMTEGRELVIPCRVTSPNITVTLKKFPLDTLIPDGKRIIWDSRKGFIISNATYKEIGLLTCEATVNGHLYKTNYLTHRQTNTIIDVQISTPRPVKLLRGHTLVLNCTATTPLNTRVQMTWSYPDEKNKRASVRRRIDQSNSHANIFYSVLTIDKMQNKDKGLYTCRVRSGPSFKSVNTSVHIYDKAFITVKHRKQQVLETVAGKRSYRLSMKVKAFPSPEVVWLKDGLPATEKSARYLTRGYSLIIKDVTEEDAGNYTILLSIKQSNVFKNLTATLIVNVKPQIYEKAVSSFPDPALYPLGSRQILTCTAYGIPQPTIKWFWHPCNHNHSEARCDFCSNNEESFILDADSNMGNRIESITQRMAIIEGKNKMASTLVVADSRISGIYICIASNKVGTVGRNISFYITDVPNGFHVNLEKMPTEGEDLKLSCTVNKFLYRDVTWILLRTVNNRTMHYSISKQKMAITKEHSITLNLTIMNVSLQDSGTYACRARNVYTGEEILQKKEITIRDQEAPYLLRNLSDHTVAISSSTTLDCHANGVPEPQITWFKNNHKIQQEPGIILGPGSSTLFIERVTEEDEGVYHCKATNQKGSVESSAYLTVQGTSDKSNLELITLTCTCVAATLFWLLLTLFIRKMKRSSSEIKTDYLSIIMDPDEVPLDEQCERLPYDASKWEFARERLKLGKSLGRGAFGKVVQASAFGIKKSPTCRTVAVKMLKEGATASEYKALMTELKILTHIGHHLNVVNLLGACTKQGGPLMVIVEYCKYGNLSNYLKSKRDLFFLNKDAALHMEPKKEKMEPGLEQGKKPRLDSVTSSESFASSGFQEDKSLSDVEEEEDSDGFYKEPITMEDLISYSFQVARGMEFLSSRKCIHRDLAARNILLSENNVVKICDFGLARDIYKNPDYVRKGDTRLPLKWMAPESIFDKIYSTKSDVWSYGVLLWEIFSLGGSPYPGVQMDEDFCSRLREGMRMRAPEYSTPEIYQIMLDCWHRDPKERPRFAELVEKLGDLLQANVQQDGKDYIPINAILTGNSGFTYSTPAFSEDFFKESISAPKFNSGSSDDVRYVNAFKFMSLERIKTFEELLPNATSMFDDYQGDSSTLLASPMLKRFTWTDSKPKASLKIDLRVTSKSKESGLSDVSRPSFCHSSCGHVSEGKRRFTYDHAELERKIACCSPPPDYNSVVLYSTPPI
Chain of Mast/stem cell growth factor receptor Kit (P10721 whole entry): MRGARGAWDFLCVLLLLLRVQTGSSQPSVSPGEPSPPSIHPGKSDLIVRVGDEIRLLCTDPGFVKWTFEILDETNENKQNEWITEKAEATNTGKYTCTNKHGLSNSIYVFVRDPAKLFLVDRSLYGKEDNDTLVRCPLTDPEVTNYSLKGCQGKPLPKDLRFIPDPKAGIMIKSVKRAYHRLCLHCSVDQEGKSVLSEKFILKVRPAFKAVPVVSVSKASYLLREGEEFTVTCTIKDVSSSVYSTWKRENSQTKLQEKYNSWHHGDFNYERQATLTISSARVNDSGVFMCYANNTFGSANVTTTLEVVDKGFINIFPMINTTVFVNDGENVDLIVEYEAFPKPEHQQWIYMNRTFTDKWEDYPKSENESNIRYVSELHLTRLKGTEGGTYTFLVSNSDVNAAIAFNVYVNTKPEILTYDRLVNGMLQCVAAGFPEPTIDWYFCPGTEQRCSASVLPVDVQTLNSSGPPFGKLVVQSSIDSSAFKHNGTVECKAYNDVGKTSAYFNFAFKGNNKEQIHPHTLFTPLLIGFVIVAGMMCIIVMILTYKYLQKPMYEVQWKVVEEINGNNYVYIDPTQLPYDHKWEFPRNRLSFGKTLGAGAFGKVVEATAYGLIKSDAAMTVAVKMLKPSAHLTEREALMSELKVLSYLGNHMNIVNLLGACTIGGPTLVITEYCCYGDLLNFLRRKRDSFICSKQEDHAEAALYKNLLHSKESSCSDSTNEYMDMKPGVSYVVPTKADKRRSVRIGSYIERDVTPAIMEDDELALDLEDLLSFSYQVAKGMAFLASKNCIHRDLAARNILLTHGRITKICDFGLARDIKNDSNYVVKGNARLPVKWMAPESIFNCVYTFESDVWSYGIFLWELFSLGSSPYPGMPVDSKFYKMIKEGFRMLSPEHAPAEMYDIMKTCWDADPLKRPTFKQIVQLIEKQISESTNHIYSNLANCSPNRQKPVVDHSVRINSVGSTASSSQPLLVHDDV

Row | Structure (SMILES) | half-life [1] [min] | clearance [2] [mL/min/kg] | IC50 [3] [nM] | bioavailability [4] [%] | IC50 [5] [nM] | IC50 [6] [nM] | AUC [7] [µM·h] | IC50 (Angiopoietin-1 receptor) [nM] | Vd [8] [L/kg] | IC50 [9] [nM]
1 | Nc1ncnc2snc(-c3ccc([N+](=O)[O-])cc3)c12 |  |  |  |  |  |  |  |  |  | > 50000
2 | Nc1ncnc2snc(-c3ccc(NC(=O)Nc4cccc(C(F)(F)F)c4)cc3)c12 |  |  | 39 |  | 18 | < 3 |  | 28 |  | 
3 | Nc1ncnc2snc(-c3ccc(NC(=O)Nc4cc(C(F)(F)F)ccc4F)cc3)c12 |  |  | 75 |  | 28 | 23 |  | 22 |  | 
4 | Cc1ccc(F)c(NC(=O)Nc2ccc(-c3nsc4ncnc(N)c34)cc2)c1 | 12 | 75 |  | 48 |  |  | 2.7 | 19 | 1.19 | 

The remaining lines, values ahead:

Row | half-life [1] [min] | clearance [2] [mL/min/kg] | IC50 [3] [nM] | bioavailability [4] [%] | IC50 [5] [nM] | IC50 [6] [nM] | AUC [7] [µM·h] | IC50 (Angiopoietin-1 receptor) [nM] | Vd [8] [L/kg] | IC50 [9] [nM] | Structure (SMILES)
5 | 36 | 26.7 | 79 | 56 | 11 | 4 | 9.1 | 415 | 1.36 |  | Cc1cccc(NC(=O)Nc2ccc(-c3nsc4ncnc(N)c34)cc2)c1
6 | 42 |  |  | 65 |  |  | 14 |  |  |  | Cc1cccc(NC(=O)Nc2ccc(-c3csc4ncnc(N)c34)cc2)c1
7 |  |  |  |  |  |  |  |  |  | > 50000 | Nc1ncnc2onc(-c3ccc(NC(=O)c4ccccc4)cc3)c12
8 |  |  |  |  |  |  |  |  |  | > 50000 | Cc1cc(C)c2oc(Nc3ccc(-c4noc5ncnc(N)c45)cc3)nc2c1
